The values that follow come from ChEMBL document CHEMBL1122364, “Preparation of 2-amino-4(3H)-oxopyrimido[5,4-b] [1,4]thiazines (5-thiapterins) and their evaluation as cofactors for phenylalanine hydroxylase” (J Med Chem, 1983).

One assay has as its target T1, Phenylalanine-4-hydroxylase (Rattus norvegicus, UniProt P04176).
T1 sequence (P04176 whole entry): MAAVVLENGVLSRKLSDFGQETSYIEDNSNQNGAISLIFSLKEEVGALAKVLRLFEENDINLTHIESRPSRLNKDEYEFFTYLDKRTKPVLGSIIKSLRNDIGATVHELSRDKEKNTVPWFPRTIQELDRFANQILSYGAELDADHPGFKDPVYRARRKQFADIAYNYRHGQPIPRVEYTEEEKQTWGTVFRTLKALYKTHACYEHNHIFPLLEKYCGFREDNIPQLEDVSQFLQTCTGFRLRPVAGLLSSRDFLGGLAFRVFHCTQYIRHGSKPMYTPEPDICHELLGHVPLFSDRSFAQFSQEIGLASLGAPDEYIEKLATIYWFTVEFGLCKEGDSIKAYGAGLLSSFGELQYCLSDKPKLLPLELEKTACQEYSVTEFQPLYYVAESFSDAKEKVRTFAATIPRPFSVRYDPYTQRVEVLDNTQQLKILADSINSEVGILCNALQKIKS
Description: Tested for competitive binding inhibition against phenylalanine hydroxylase in rat liver. Summed up: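 Initial rate of tyrosine formation followed at 25 °C as the rise in absorbance at 275 nm. The cofactor was 6-MePH₄ at 12.5–50 μM.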
`CC1CNc2nc(N)[nH]c(=O)c2S1` (stereo unspecified) showed a Ki of 36 µM. Take `Nc1nc(O)c2c(n1)NCC[S+]2[O-]` (stereo unspecified): the affinity, expressed as Ki, was 400 µM. Still for that read-out and setting: the value for `Nc1nc(O)c2c(n1)SCC(c1ccccc1)N2` (stereo unspecified) was 500 µM. As to `Nc1nc(O)c2c(n1)NCCS2`, the inhibition constant Ki is 85 µM. Against the preceding molecule, the Ki is about 5.9-fold lower. On to `Nc1nc(N)c(Sc2ccccc2)c(O)n1`, for which affinity was put at a Ki of 4.7 µM. For the molecule `Nc1nc2c(c(=O)[nH]1)SC(c1ccccc1)CN2` (stereo unspecified), the affinity, expressed as Ki, was 0.2 µM. Against the preceding molecule, the Ki is about 24-fold lower. Still for that read-out and setting: the value for `Nc1nc(O)c2c(n1)NCC(c1ccccc1)[S+]2[O-]` (stereo unspecified) was 7 µM. On the same count and under the same terms, to `CC1CNc2nc(N)nc(O)c2[S+]1[O-]` (stereo unspecified) belongs 125 µM.

Tested on in the next assay: not listed separately
Nature of the assay: Michaelis-Menten constant was determined for the compound.
Consider `Nc1nc(O)c2c(n1)NCC(c1ccccc1)N2` (stereo unspecified), for which the Km was found to be 3 µM. Turning to `CC1CNc2nc(N)[nH]c(=O)c2N1` (stereo unspecified), the Michaelis constant (Km) amounted to 40 µM. The same measure, in the same setting: the value for `Nc1nc(O)c2c(n1)NCCN2` was 130 µM.

By Ki is commonly meant the equilibrium dissociation constant of an inhibitor or competing ligand from its target. A lower Ki goes with higher affinity. As a reminder, the Km is the substrate concentration at which the rate is half of its maximum.
